Paper PMC4101349 (Translational Oncology, 2014)

How the values were obtained:
[1] = test system: DNA repair proteins (Mre11, Nbs1, pNbs1, Rad50, Rad51, FANCD2); test: Western blot of DNA repair proteins in lung cancer cells; format: cell-based, human; details: LY294002 40 μM with 20 μM BO-1509, 24 hours; H460, A549, PC9, PC9/gef B4
Procedure, shortened: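 H460, A549, PC9 and PC9/gef B4 cells were treated for 24 h with 10-80 μM test compound. Alternatively, they received 20 μM test compound and/or 40 μM PI3K inhibitor for 24 h. Lysates in electrophoresis sample buffer were run on SDS-PAGE and transferred to PVDF. Membranes took primary antibodies overnight at 4°C and HRP secondary antibody for 1 h at room temperature. Detection was by chemiluminescence, with β-actin as loading control.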

PC9/gef B4 cells [2] = test: Mouse xenograft model, PC9/gef B4; format: in vivo, BALB/c nude mice; details: PC9/gef B4-xenografted mice; LY294002 40 mg/kg i.p. daily
Procedure, shortened: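 PC9/gef B4 cells were implanted s.c. in the flank of male BALB/c nude mice, six weeks old. At about 70 mm3, mice were randomized into four groups: vehicle, test compound 5 mg/kg i.v. every other day ×5, PI3K inhibitor by daily i.p. injection, or the combination. Vehicle was saline with 8% DMSO, 6% Tween-80 and 16% cremophor. Caliper tumor volume was calculated as (length × width²)/2.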

PC9 cells = test: Alamar Blue cytotoxicity assay, PC9; format: cell-based; details: Homo sapiens, PC-9, 72 h, read-out: IC50 (50% inhibition of cell growth)
Procedure, shortened: (§1)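 Cells were seeded at 3000 per well and incubated overnight at 37°C. They were then exposed for 72 h to a range of test compound concentrations, alone or combined with a PI3K inhibitor. Alamar Blue was added for 6 h and absorbance read at 570 and 600 nm. IC50 was derived by the median-effect principle, as mean ± SD of three independent experiments. A549 was kept in DMEM; other lines in RPMI 1640 with 10% FBS, at 37°C and 5% CO2.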

PC9/gef B4 cells [3] = test: Alamar Blue cytotoxicity assay, PC9/gef B4; format: cell-based; details: Homo sapiens, 72 h, read-out: IC50 (50% inhibition of cell growth)
Procedure, shortened: as §1

[4] = Complete blood profile in treated mice; format: in vivo, BALB/c nude mice; details: 10th day
Procedure, shortened: (§2)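 Male BALB/c nude mice, six weeks old, received vehicle, test compound, PI3K inhibitor, or both. The test compound was given at 5 mg/kg i.v. on days 0, 2, 4, 6 and 8; the inhibitor at 40 mg/kg i.p. daily. Vehicle was 0.9% saline with 8% DMSO, 6% Tween-80 and 16% cremophor. Hematological and serum biochemical parameters were measured 1 day after the last i.v. injection.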

[5] = test system: H460, A549, PC9, or PC9/gef B4 cells; test: Mouse xenograft models, suppression of tumor growth; format: in vivo, BALB/c nude mice; details: H460, A549, PC9, PC9/gef B4 xenografts; BO-1509 5 mg/kg i.v. every other day times five; LY294002 40 mg/kg i.p. daily
A549 cells = test: Alamar Blue cytotoxicity assay, A549; format: cell-based; details: Homo sapiens, A549, 72 h, read-out: IC50 (50% inhibition of cell growth)
Procedure, shortened: as §1

H460 cells [6] = test: H460 xenograft: histopathology of tumor; format: in vivo, BALB/c nude mice; details: H460-xenografted mice; 29th day; histopathologic examination
Procedure, shortened: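 Nude mice were inoculated s.c. in the flank with H460 cells (approximately 3 × 10^6 to 5 × 10^6 in 100 μl PBS). Dosing began at about 100 mm3: test compound 5 mg/kg i.v. every other day ×5, PI3K inhibitor 40 mg/kg i.p. daily, or both. Tumors were taken 24 h after the final treatment for cleaved caspase-3 immunohistochemistry. Lungs were taken 29 days after transplantation for H&E histology.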

[7] = Blood enzymes / biochemical parameters in treated mice; format: in vivo; details: 10th day; BALB/c nude mice; mean ± SD
Procedure, shortened: as §2

H460 cells [8] = test: Alamar Blue cytotoxicity assay, H460; format: cell-based; details: Homo sapiens, NCI-H460, 72 h, read-out: IC50 (50% inhibition of cell growth)
Procedure, shortened: as §1

Basophils ([4]; BALB/c nude mice, mean ± SD): 0.07 ± 0.00 10^3/μl
Eosinophils ([4]; BALB/c nude mice, mean ± SD): 0.06 ± 0.01 10^3/μl
Hematocrit ([4]; BALB/c nude mice, mean ± SD): 54.1 ± 0.70%
Hemoglobin ([4]; BALB/c nude mice, mean ± SD): 16.25 ± 0.10 g/dL
Lymphocytes ([4]; BALB/c nude mice, mean ± SD): 0.81 ± 0.10 10^3/μl
Mean cell hemoglobin ([4]; BALB/c nude mice, mean ± SD): 15.40 ± 0.09 pg
Mean cell volume ([4]; BALB/c nude mice, mean ± SD): 51.5 ± 0.30 fL
Mean corpuscular hemoglobin concentration ([4]; BALB/c nude mice, mean ± SD): 29.90 ± 0.30 g/dL
Monocytes ([4]; BALB/c nude mice, mean ± SD): 0.15 ± 0.05 10^3/μl
Neutrophils ([4]; BALB/c nude mice, mean ± SD): 1.27 ± 0.10 10^3/μl
Platelets ([4]; BALB/c nude mice, mean ± SD): 783 ± 86 10^3/μl
RBC distribution width ([4]; BALB/c nude mice, mean ± SD): 20.90 ± 1.00%
RBCs ([4]; BALB/c nude mice, mean ± SD): 10.53 ± 0.10 10^6/μl
WBCs ([4]; BALB/c nude mice, mean ± SD): 2.37 ± 0.20 10^3/μl
decrease of RBC count and hemoglobin concentration ([4]; treated mice versus control): minimal changes
Alanine aminotransferase [7]: 31.6 ± 2.5 U/l
Blood urea nitrogen [7]: 25.0 ± 5.8 mg/dL
Glucose (GLU-P) [7]: 172 ± 23 mg/dL
LDH [7]: 463 ± 117 U/l
Compound: O=c1cc(N2CCOCC2)oc2c(-c3ccccc3)cccc12 [LY294002, 2-(4-morpholinyl)-8-phenyl-4H-1-benzopyran-4-one]
BO-1509-induced increase in pNbs1 and Rad51 [1]: suppressed
suppression of the tumor burden (PC9/gef B4 cells [2]): ~40%
IC50 (PC9 cells): 56.9 ± 1.1 µM
IC50 (PC9/gef B4 cells [3]): 31.3 ± 3.8 µM
suppression of the tumor burden [5]: limited
IC50 (A549 cells): 28.4 ± 4.3 µM
metastasis in the lungs (H460 cells [6]): 80%
AST [7]: 75.6 ± 17.8 U/l
IC50 (H460 cells [8]): 111 ± 15.1 µM
